The values below come from ChEMBL document CHEMBL5620404, “New 4-(N-cinnamoylbutyl)aminoacridines as potential multi-stage antiplasmodial leads” (Eur J Med Chem, 2023).

Active and inactive are the calls of the source. The rule behind the calls is not given here. Where only a bound is given, the exact number is not on record here.

The IC50 is the concentration at which inhibition is half-maximal.

The subject of test [1] is Plasmodium falciparum. The test is described as follows: Antiplasmodial activity against blood stage chloroquine-sensitive Plasmodium falciparum 3D7 infected in human erythrocyte incubated for 48 hrs by Syto11 staining based flow cytometry analysis. The test is classed as functional, organism-based. The conditions noted are these: 3D7, Erythrocyte. The method, boiled down:
(§1)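 3D7 asexual parasites grown in group B erythrocytes, 3% hematocrit, RPMI with 0.5% Albumax II and 2 mM L-glutamine, 37 °C, 5% O2/5% CO2/90% N2. Rings synchronized by 5% sorbitol, then exposed 48 h to compounds (0.0000256–10 μM). Syto11 nuclear stain and flow cytometry (488 nm excitation, 530/30 emission). Inhibition scaled to untreated (0%) and chloroquine-treated (100%) cultures; IC50 by sigmoidal fit.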
(Flow cytometry measures light scatter and fluorescence of single cells or particles in a stream.)

Test [2] relates to Plasmodium berghei. The test is described as follows: Antiplasmodial activity against firefly luciferase expressing liver stage Plasmodium berghei infected in human Huh-7 cells assessed as reduction in parasite growth measured after 48 hrs post infection by […] luminescence assay. The test is classed as functional, organism-based. The conditions noted are these: Huh-7, 48 h. The method, boiled down: (§2)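 Huh7 cells in supplemented RPMI 1640 seeded the day before; ~1 h before infection, medium switched to infection medium with gentamicin, amphotericin B and compound. Cells then infected with PbGFP-Luccon sporozoites from Anopheles stephensi salivary glands. At 48 h, parasite load read as luciferase luminescence in lysates, normalized to 0.01% DMSO control; IC50 by nonlinear regression.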
For orientation: The colour change of resazurin is a common sign of viable cells or microbes.

For test [3], the system named is Plasmodium falciparum. The test is described as follows: Antiplasmodial activity against Plasmodium falciparum NF54-gexp02-Tom gametocytes infected in human erythrocyte at 5 uM by giemsa staining based light microscopy analysis relative to control. The test is classed as functional.
For the next test, the system named is Huh-7. Description: Cytotoxicity against human Huh-7 cells assessed as reduction in cell confluency at 10 uM measured after 48 hrs by Alamar blue staining based analysis relative to control. The test is classed as functional. The arrangement: scale not given: the % may be the effect or the level left.
In test [4] the test system is Plasmodium berghei. The test is described as follows: Antiplasmodial activity against firefly luciferase expressing liver stage Plasmodium berghei infected in human Huh-7 cells assessed as reduction in parasite growth at 1 to 10 uM measured after 48 hrs post infection by […] luminescence assay. The test is classed as functional, organism-based. The conditions noted are these: dose 1-10 µM. The method, boiled down: as §2

Test [5] has as its system Plasmodium falciparum. The test is described as follows: Antiplasmodial activity against Plasmodium falciparum NF54-gexp02-Tom gametocytes infected in human erythrocyte by giemsa staining based light microscopy analysis. The test is classed as functional, organism-based. Summed up:
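NF54-gexp02-Tom line (tdTomato under early gametocyte promoter) grown in group B human erythrocytes, 3% hematocrit, RPMI with 10% human plasma and 2 mM choline chloride, 37 °C, 5% O2/5% CO2/90% N2. Sexual conversion induced by choline removal plus sorbitol synchronization; compounds 0.0048–100 μM present throughout.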

The test system of test [6] is Plasmodium berghei. Description: Antiplasmodial activity against firefly luciferase expressing liver stage Plasmodium berghei infected in human Huh-7 cells measured after 48 hrs post infection by […] luminescence assay. The conditions noted are these: Huh-7, 48 h. The test is classed as functional, organism-based. The method, boiled down: as §2

Test [7] concerns Plasmodium falciparum. The test is described as follows: Antiplasmodial activity against blood stage chloroquine-sensitive Plasmodium falciparum 3D7 infected in human erythrocyte. The test is classed as functional, organism-based. The conditions noted are these: 3D7, Erythrocyte. Summed up: as §1

As for `COc1cc(NCCCCNC(=O)/C=C/c2ccc(F)cc2)c2nc3cc(Cl)ccc3cc2c1`, the IC50 in the test on Plasmodium falciparum [1] is 5.83 µM; in the test with Plasmodium berghei [2], 884 nM. Further, the Activity with Plasmodium falciparum [3] is reported as 15%; with Huh-7, around 75%. Moreover, the result in the test on Plasmodium berghei [4] was Active.

Turning to `COc1cc(NCCCCNC(=O)/C=C/c2ccc(N(C)C)cc2)c2nc3cc(Cl)ccc3cc2c1`, the Activity in the test on Plasmodium falciparum [3] was found to be 15%. For the same molecule, the result with Plasmodium berghei [4] was Active.

In the case of `COc1ccc(/C=C/C(=O)NCCCCNc2cc(OC)cc3cc4ccc(Cl)cc4nc23)cc1`, the values for the IC50 with Plasmodium falciparum [1], in the test on Plasmodium berghei [2] and in the test with Plasmodium falciparum [5] were 10.3 µM, 1180 nM and 520 nM, respectively. Besides, the Activity is above 40% with Plasmodium falciparum [3] and around 75% in the test with Huh-7. The outcome with Plasmodium berghei [4] was Active.

Regarding `COc1cc(NCCCCNC(=O)/C=C/c2ccc(C)cc2)c2nc3cc(Cl)ccc3cc2c1`, the figures for the IC50 with Plasmodium falciparum [1] and in the test on Plasmodium falciparum [5] were 10.8 µM and 630 nM, respectively. In addition, in the test on Plasmodium falciparum [3], the Activity is above 40%. Also, in the test with Plasmodium berghei [4], the result was Active.

Take `COc1cc(NCCCCNC(=O)/C=C/c2cccc(F)c2)c2nc3cc(Cl)ccc3cc2c1`: the IC50 in the test on Plasmodium falciparum [1] amounted to 4.34 µM; in the test on Plasmodium berghei [2], 561 nM; in the test with Plasmodium falciparum [5], 140 nM. Moreover, the Activity in the test with Plasmodium falciparum [3] is on record as above 40%; with Huh-7 it was around 75%. For the same molecule, in the test with Plasmodium berghei [4], the outcome was Active.

As to `COc1cc(NCCCCN)c2nc3cc(Cl)ccc3cc2c1`, the IC50 with Plasmodium berghei [6] was determined as 2220 nM; with Plasmodium falciparum [7] it was 5.64 µM.

In the test on Plasmodium falciparum [3], `COc1cc(NCCCCNC(=O)/C=C/c2ccc(OC)c(OC)c2)c2nc3cc(Cl)ccc3cc2c1` gave an Activity of 15%. Also, the result in the test on Plasmodium berghei [4] was Active.

`COc1cc(NCCCCNC(=O)/C=C/c2ccc([N+](=O)[O-])cc2)c2nc3cc(Cl)ccc3cc2c1`: the IC50 in the test with Plasmodium falciparum [1] stood at 3.82 µM; in the test on Plasmodium berghei [2], 1190 nM; in the test on Plasmodium falciparum [5], 16300 nM. Further, the Activity is above 40% in the test on Plasmodium falciparum [3] and around 75% in the test with Huh-7. For the same molecule, the outcome with Plasmodium berghei [4] was Active.

In the test with Plasmodium falciparum [3], `COc1cc(NCCCCNC(=O)/C=C/c2ccc(C(F)(F)F)cc2)c2nc3cc(Cl)ccc3cc2c1` showed an Activity of 15%. For the same molecule, the outcome in the test on Plasmodium berghei [4] was Active.

In the test with Plasmodium falciparum [3], `COc1cc(NCCCCNC(=O)/C=C/c2ccc(Br)cc2)c2nc3cc(Cl)ccc3cc2c1` displayed an Activity of 15%. The result in the test on Plasmodium berghei [4] was Active.

As to `COc1cc(NCCCCNC(=O)/C=C/c2ccccc2)c2nc3cc(Cl)ccc3cc2c1`, the IC50 in the test on Plasmodium falciparum [1] is above 70 µM; in the test on Plasmodium berghei [2] it was 496 nM; in the test with Plasmodium falciparum [5], 6660 nM. The Activity with Plasmodium falciparum [3] is given as above 40%; in the test on Huh-7, around 75%. Further, the outcome in the test with Plasmodium berghei [4] was Active.

For `COc1cc(NCCCCNC(=O)/C=C/c2ccc(Cl)cc2)c2nc3cc(Cl)ccc3cc2c1`, the IC50 with Plasmodium berghei [2] was 998 nM. For the same molecule, the Activity with Plasmodium falciparum [3] is recorded as 15%; in the test with Huh-7, around 75%. Also, the result with Plasmodium berghei [4] was Active.

Take `COc1cc(NCCCCNC(=O)/C=C/c2ccc(C(C)C)cc2)c2nc3cc(Cl)ccc3cc2c1`: the IC50 in the test on Plasmodium berghei [2] worked out at 129 nM. Further, the result in the test with Plasmodium berghei [4] was Active.

As to `COc1cc(NC(C)CCCN)c2ncccc2c1` (stereo not given) [PRIMAQUINE], the 50% inhibitory concentration (IC50) with Plasmodium berghei [2] turned out to be 12300 nM.
